According to ChEMBL document CHEMBL2150869, “Superpotent [Dmt¹] dermorphin tetrapeptides containing the 4-aminotetrahydro-2-benzazepin-3-one scaffold with mixed μ/δ opioid receptor agonistic properties” (J Med Chem, 2011):
Active and inactive are the calls of the source. No cut-off for these calls is given here. Where a SMILES comes first, the peptide text is derived from it. [ ]: non-standard residue; d: D form. Dmt = Cc1cc(O)cc(C)c1C[C@H](N)C(=O)O; dNMeA = CN[C@H](C)C(=O)O; Sar = CNCC(=O)O

Legend:
[1] = target: T1, Delta-type opioid receptor (Homo sapiens, UniProt P41143); experiment: Agonist activity at human DOR expressed in HEK293 cells assessed as stimulation of ERK1/2 phosphorylation at 1 uM after 2 mins by Western blotting; format: functional, cell-based
T1 sequence (P41143 whole entry): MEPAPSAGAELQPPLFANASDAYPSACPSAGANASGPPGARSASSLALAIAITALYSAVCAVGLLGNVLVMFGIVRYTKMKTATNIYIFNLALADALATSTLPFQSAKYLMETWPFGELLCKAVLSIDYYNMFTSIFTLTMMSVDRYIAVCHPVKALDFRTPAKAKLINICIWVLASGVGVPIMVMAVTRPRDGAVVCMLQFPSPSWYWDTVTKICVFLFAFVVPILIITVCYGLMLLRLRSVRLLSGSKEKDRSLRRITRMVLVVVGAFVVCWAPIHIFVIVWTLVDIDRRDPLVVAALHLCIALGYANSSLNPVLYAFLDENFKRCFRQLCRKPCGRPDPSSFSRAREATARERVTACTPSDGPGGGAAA
Outline: (§1)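 HEK293 cells stably expressing the μ- or δ-opioid receptor, serum-starved 16 h, then exposed to ligand at 37 °C for the indicated times. Whole lysates run on 10% SDS-PAGE and immunoblotted for phospho-ERK1/2, with the blot reprobed for total ERK as loading control. Three independent experiments.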

[2] = target: T1, Delta-type opioid receptor; experiment: Agonist activity at human DOR expressed in HEK293 cell membrane assessed as inhibition of forskolin-induced cAMP accumulation by liquid scintillation counting relative to control; format: functional, cell membranes
[3] = target: Delta-type opioid receptor (Rattus norvegicus, UniProt P33533); experiment: Displacement of [3H]deltorphin2 from DOR in rat brain homogenates by liquid scintillation counting; format: tissue-based
Chain of Delta-type opioid receptor (Rattus norvegicus, UniProt P33533) (P33533 whole entry): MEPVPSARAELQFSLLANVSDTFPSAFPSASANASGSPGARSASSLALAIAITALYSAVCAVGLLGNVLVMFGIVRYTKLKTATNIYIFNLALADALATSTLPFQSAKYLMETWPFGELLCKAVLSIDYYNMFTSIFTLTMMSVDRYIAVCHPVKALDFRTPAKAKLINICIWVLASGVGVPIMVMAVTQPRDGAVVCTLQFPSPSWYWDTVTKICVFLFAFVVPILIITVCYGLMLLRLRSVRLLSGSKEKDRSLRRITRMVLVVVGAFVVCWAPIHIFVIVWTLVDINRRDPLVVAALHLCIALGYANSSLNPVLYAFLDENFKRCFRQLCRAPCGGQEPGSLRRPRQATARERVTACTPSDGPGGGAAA

[4] = target: T2, Opioid receptors; mu and delta (Mus musculus, UniProt P42866+P32300); experiment: Agonist activity at MOR/DOR in NMRI mouse spinal cord assessed as reduction in spinal cord network activity by electrophysiology assay; format: functional
Outline: (§2)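 Primary neuronal networks from frontal cortex or spinal cord grown on microelectrode array neurochips for 4 weeks to 3 months. Accumulating concentrations from 1 fM to 100 μM (nine steps), each recorded for 1 h at 37 °C, pH 7.4. Spike rate and burst duration taken from the last 30 min stable phase in 60 s bins. EC50 obtained by logistic dose-response fitting.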

[5] = target: T3, Mu-type opioid receptor (Homo sapiens, UniProt P35372); experiment: Displacement of [3H]diprenorphine from human MOR expressed in HEK293 cell membrane by liquid scintillation counting; format: cell membranes
T3 sequence (P35372 whole entry): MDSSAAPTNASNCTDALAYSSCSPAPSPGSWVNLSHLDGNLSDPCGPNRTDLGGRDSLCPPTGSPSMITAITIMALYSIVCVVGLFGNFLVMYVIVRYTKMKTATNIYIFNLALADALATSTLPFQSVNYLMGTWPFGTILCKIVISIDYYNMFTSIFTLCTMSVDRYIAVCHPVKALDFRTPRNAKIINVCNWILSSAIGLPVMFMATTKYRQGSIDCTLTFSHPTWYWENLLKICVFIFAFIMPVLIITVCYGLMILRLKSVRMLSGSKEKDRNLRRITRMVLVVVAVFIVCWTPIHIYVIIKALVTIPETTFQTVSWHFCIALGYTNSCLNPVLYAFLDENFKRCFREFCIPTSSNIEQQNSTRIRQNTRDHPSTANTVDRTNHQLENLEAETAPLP
Outline: (§3)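 Membranes (20 μg) from HEK293 cells stably expressing μ- or δ-OR incubated with [3H]diprenorphine (3.75 nM) for 45 min at 30 °C in 50 mM Tris-HCl pH 7.5, 100 mM NaCl, 10 mM MgCl2. Nonspecific binding defined with 10 μM naloxone. Bound ligand collected by GF/C filtration and counted by liquid scintillation.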

[6] = target: T3, Mu-type opioid receptor; experiment: Agonist activity at human MOR expressed in HEK293 cell membrane assessed as inhibition of forskolin-induced cAMP accumulation by liquid scintillation counting; format: functional, cell membranes
Outline: (§4)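 HEK293 cells stably expressing the μ- or δ-opioid receptor, prelabelled for 24 h with [3H]adenine. Cells treated with ligand (10 fM to 10 μM or 1 pM to 10 μM) plus 50 μM forskolin for 30 min at 37 °C. Read-out is [3H]cAMP over total [3H]adenine nucleotides by scintillation counting, given as percent of forskolin-stimulated accumulation.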

[7] = target: T3, Mu-type opioid receptor; experiment: Agonist activity at human MOR expressed in HEK293 cells assessed as stimulation of ERK1/2 phosphorylation at […] after 2 mins by Western blotting; format: functional, cell-based; outline: as §1
[8] = target: Kappa-type opioid receptor (Homo sapiens, UniProt P41145); experiment: Displacement of [3H]diprenorphine from human KOR expressed in HEK293 cell membrane by liquid scintillation counting; format: cell membranes
Chain of Kappa-type opioid receptor (P41145 whole entry): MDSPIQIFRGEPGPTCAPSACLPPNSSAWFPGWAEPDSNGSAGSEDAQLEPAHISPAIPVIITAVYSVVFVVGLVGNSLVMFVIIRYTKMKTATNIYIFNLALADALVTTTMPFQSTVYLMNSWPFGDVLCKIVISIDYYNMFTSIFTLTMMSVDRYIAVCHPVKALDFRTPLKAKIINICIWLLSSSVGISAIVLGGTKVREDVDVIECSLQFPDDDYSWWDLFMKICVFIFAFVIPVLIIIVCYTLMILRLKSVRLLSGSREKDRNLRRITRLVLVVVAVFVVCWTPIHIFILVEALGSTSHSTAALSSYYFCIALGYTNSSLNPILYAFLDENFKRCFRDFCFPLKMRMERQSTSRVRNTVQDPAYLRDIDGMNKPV

[9] = target: Mu-type opioid receptor (Rattus norvegicus, UniProt P33535); experiment: Displacement of [3H]naloxone from MOR in rat brain homogenates by liquid scintillation counting; format: tissue-based
Chain of Mu-type opioid receptor (Rattus norvegicus, UniProt P33535) (P33535 whole entry): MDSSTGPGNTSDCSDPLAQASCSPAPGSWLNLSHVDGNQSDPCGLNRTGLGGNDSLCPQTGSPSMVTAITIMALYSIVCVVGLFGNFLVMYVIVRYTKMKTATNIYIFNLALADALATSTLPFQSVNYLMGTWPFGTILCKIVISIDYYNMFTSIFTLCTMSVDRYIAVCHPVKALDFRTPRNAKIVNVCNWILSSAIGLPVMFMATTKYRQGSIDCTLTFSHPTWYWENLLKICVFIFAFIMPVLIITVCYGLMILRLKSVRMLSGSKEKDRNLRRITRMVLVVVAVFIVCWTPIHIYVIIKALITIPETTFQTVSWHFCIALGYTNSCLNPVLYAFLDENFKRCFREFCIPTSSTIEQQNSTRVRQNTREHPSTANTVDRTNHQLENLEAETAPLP

[10] = target: T1, Delta-type opioid receptor; experiment: Displacement of [3H]diprenorphine from human DOR expressed in HEK293 cell membrane by liquid scintillation counting; format: cell membranes; outline: as §3
[11] = target: Opioid receptors; mu and delta (Mus musculus) (UniProt P42866+P32300); experiment: Agonist activity at MOR/DOR in NMRI mouse frontal cortex or spinal cord networks assessed as reduction in spinal cord network activity by electrophysiology assay relative to gabapentin; format: functional, tissue-based; design: scale not given: the % may be the effect or the level left
Chain of Opioid receptors; mu and delta (Mus musculus) (P32300 whole entry, looked up): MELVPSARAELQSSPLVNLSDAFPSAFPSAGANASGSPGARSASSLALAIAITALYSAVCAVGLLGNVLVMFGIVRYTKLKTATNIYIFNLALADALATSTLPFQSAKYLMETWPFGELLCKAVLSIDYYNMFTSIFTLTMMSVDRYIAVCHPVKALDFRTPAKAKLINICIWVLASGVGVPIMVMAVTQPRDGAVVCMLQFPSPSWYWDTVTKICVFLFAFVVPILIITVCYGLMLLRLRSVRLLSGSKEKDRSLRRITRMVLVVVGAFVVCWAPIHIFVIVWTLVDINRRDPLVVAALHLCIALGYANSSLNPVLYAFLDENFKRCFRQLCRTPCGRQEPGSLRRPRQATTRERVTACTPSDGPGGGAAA
Chain of Opioid receptors; mu and delta (Mus musculus) (P42866 whole entry, looked up): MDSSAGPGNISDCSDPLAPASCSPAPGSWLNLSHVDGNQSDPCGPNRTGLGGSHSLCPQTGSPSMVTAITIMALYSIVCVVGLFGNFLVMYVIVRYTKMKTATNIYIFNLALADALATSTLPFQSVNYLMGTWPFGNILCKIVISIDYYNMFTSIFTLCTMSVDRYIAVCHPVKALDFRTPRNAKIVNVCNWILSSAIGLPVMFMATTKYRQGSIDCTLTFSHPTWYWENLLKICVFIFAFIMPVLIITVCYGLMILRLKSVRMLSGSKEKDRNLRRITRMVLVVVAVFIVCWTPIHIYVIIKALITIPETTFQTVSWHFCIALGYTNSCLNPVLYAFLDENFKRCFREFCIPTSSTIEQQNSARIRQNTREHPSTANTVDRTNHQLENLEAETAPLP

[12] = organism: Homo sapiens; experiment: Selectivity index, ratio of Ki for human DOR to Ki for human MOR by radioligand displacement assay; outline: as §3
[13] = target: T2, Opioid receptors; mu and delta; experiment: Agonist activity at MOR/DOR in NMRI mouse frontal cortex assessed as reduction in spinal cord network activity by electrophysiology assay; format: functional, tissue-based; outline: as §2
[14] = target: T3, Mu-type opioid receptor; experiment: Agonist activity at human MOR expressed in HEK293 cell membrane assessed as inhibition of forskolin-induced cAMP accumulation by liquid scintillation counting relative to control; format: functional, cell membranes
[15] = organism: Rattus norvegicus; experiment: Selectivity index, ratio of EC50 for rat brain DOR to EC50 for rat brain MOR by cAMP accumulation assay
[16] = target: T1, Delta-type opioid receptor; experiment: Agonist activity at human DOR expressed in HEK293 cell membrane assessed as inhibition of forskolin-induced cAMP accumulation by liquid scintillation counting; format: functional, cell membranes; outline: as §4
[17] = target: T3, Mu-type opioid receptor; experiment: Agonist activity at human MOR expressed in HEK293 cells assessed as stimulation of ERK1/2 phosphorylation at 1 uM after 2 mins by Western blotting; format: functional, cell-based; outline: as §1

Row | Structure (SMILES) | Activity [1] | Emax [2] | IC50 [3] | EC50 [4] | Ki [5] | EC50 [6] | Activity [7] | Ki [8] | IC50 [9] | Ki [10] | Activity [11] | Ratio Ki [12] | EC50 [13] | Emax [14] | Ratio EC50 [15] | EC50 [16] | Activity [17]
1 | C[C@H](C(=O)N[C@H]1Cc2ccccc2CN(CC(N)=O)C1=O)N1Cc2cc(O)ccc2C[C@H](N)C1=O | Active | 79% | 0.0178 µM | 6.7 nM | 2.7 µM | 5.17 nM | Active | > 1000 µM | 0.0208 µM | 0.16 µM | 14% | 0.059 | 5.67 ×10⁻⁷ M | 78% |  |  | 
2 | Cc1cc(O)cc(C)c1C[C@H](N)C(=O)N[C@H](C)C(=O)N[C@H]1Cc2ccccc2CN(CC(N)=O)C1=O | Active | 66% |  |  | 0.17 µM | 0.0832 nM |  | > 1000 µM |  | 0.018 µM |  | 0.106 |  | 78% | 2.04 | 0.17 nM | Active
3 | Cc1cc(O)cc(C)c1C[C@H](N)C(=O)N(C)[C@H](C)C(=O)N[C@@H](Cc1ccccc1)C(=O)N(C)CC(N)=O (H-[Dmt][dNMeA]F[Sar]-NH2) | Active | 72% | 0.0049 µM | 2.87 ×10⁻¹⁰ M | 0.06 µM | 0.079 nM |  | > 1000 µM | 0.0003 µM | 0.13 µM | 1% | 2.2 | 1.29 ×10⁻¹³ M | 71% | 55700 | 4400 nM | Active
4 | C[C@H](C(=O)N[C@@H](Cc1ccccc1)C(=O)N(C)CC(N)=O)N(C)C(=O)[C@@H](N)Cc1ccc(O)cc1 (H-Y[dNMeA]F[Sar]-NH2) | Active | 74% | 0.0071 µM | 1060 nM | 1.1 µM | 3.28 nM |  | > 1000 µM | 0.0281 µM | > 10 µM | 3% |  | 5 ×10⁻¹² M | 77% | 293 | 960 nM | Active
5 | Cc1cc(O)cc(C)c1C[C@H](N)C(=O)N(C)[C@H](C)C(=O)N[C@H]1Cc2ccccc2CN(CC(N)=O)C1=O | Active | 61% | 0.00095 µM | 1.3 nM | 0.0148 µM | 0.00174 nM | Active | > 1000 µM | 0.00095 µM | 0.005 µM | 21% | 0.34 | 1.61 ×10⁻¹⁵ M | 72% | 9.2 | 0.016 nM | 
